An excerpt weighted towards active compounds, which were near 6.6% of everything screened.
JNK3 blocker: JNK3 kinase activity inhibitors, primary screen, biochemical, human, purified enzyme; 60,000 compounds, 0.61% hits; AID 746, 2007; HTS; Mitogen-activated protein kinase 10 (Homo sapiens), P53779; inhibition, % at 8 µM; in the data active = inhibition above about 17%;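 also: 0% = DMSO and 100% = reference inhibitor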
Target sequence (P53779 whole entry, looked up): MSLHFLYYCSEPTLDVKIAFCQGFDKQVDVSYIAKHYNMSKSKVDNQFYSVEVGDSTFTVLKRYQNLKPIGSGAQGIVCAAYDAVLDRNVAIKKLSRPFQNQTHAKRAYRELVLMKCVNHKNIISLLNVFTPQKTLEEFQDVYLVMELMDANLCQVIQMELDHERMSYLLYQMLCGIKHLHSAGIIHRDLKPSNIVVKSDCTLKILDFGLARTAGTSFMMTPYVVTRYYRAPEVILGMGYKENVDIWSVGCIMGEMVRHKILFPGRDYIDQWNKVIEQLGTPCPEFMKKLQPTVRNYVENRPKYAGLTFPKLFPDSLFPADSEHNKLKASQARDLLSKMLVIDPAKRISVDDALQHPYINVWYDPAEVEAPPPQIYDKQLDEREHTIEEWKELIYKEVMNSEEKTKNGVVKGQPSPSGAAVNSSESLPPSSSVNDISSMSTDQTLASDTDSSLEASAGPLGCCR
BAP1 block: inhibitors of BAP1 deubiquitinase, primary screen, biochemical, Ub-AMC fluorescence, kinetic; recombinant BAP1, Ub-AMC hydrolysis fluorescence kinetic; active compounds read low; 72,000 compounds, 0.48% hits; calls only at 20 µM;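 active = activity remaining at or below 50% of control, provided the compound also passes the data quality filters; inactive = the rest, including low values that fail the filters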;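 also: 100% = DMSO wells rate and 0% = substrate alone blank rate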
HEK293 NFkB inh: inhibitors of PMA/ionomycin-induced NF-kB reporter, primary screen, antigen receptor NF-kB inhibitor project, cell-based, HEK-293 luciferase reporter, luminescence. HEK-293 NF-kB luciferase reporter. inhibition, % at 3 µM. 62,000 compounds, 0.21% hits. AID 465, 2006;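 active = inhibition above the mean of all tested compounds plus 3 SD, cut at about 40% in these data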;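 also: 0% = stimulated DMSO wells and 100% = 10 µM reference inhibitor 5653914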
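Timing: 1 h pretreatment, 16 h stimulation, 37 °C; system: HEK-293 cells with stable firefly luciferase reporter driven by four HIV NF-kB elements; doses: 3 µM once, 0.30% DMSO; measured by: luciferase luminescence; control set: DMSO and 10 µM reference inhibitor; repeats: single test; reagent: PMA plus ionomycin mix as NF-kB-activating stimulus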
M1 ag: M1 muscarinic receptor agonists, primary screen, CHO-M1 cells, Fluo-4 calcium, agonist mode; Fluo-4 calcium fluorescence; active compounds read high; 64,000 compounds, 3% hits; AID 626, 2007; B-score at 10 µM; Muscarinic acetylcholine receptor M1;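 active = fluorescence rise, raw or as B-score row- and column-corrected plate score, outside the 99.7% band of its plate's samples, either direction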
HER2 expr 66K: inhibitors of Her2 protein expression, primary screen, SKBR-3 cells, AlphaScreen, 66K library | Receptor tyrosine-protein kinase erbB-2 (Homo sapiens), P04626 | SKBR-3 HER2 protein level, 18-24 h; active compounds read low | HER2 level % of control, % at 10 µM | 65,000 compounds, 0.69% hits | AID 645, 2007;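 active = HER2 level under 5% of the carrier-only control; inconclusive = no clear call, values can overlap the other calls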;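 also: 100% = DMSO carrier and 0% = 500 nM PU-H71 HSP90 inhibitor; lower value means stronger loss of Her2 protein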
M1 antag: antagonists of rat M1 muscarinic receptor | Muscarinic acetylcholine receptor M1 (Rattus norvegicus), P08482 | CHO-M1 cells, Fluo-4 calcium, ACh EC80 antagonist mode; active compounds read low | B-score at 10 µM | 64,000 compounds, 3.4% hits | AID 628, 2007;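 active = calcium fluorescence response, raw or row-and-column corrected B-score, differing from the plate sample mean either way at a set confidence level, mostly lower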
M1 agonist conf: rat M1 muscarinic receptor agonists, confirmation, CHO-M1 cells, Fluo-4 calcium, duplicate retest. Fluo-4 calcium fluorescence, agonist mode; actives lie on both sides. 1,700 compounds, 19% hits. shares compounds with M1 ag. AID 1488, 2009. fluorescence change (max-min) at 10 µM;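 active = fluorescence change differs from the solvent-only DMSO control mean at a set confidence level in both duplicate runs; inconclusive = differs from solvent-only control mean in just one of two runs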;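 also: an EC20 dose of acetylcholine follows compound addition during the same imaging run; raw fluorescence intensity difference in instrument units with no normalization to controls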
M4 agonist ctr: agonist activity at rat M4 receptor, confirmation, counter-screen for M1 allosteric modulator project, cell-based, agonist mode. shares compounds with M1 ag. CHO M4/Gqi5 cells, Fluo-4 calcium fluorescence; actives lie on both sides. fluorescence change (max-min) at 10 µM. 1,700 compounds, 9% hits. AID 1741, 2009;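 active = fluorescence change differing from the plate's solvent-only control wells at 99.7% confidence in both duplicates, whether higher or lower; inconclusive = differs from solvent controls in only one of two duplicates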
Active calls of the source: *; i = inactive; ? = inconclusive; / = no result given.

SMILES	JNK3 blocker	BAP1 block	HEK293 NFkB inh	M1 ag	HER2 expr 66K	M1 antag	M1 agonist conf	M4 agonist ctr
C=CCn1c(=O)/c(=C/c2ccc(C)o2)s/c1=C(/C#N)C(=O)c1ccccc1	-3	/	21	12*	47	0.32	86*	275*
COCC(C)n1c(C)cc(C(=O)CSc2nc3ccccc3c(=O)[nH]2)c1C (configuration not stated)	5	i	-4	2.8*	74	0.74	-15	-21
COc1ccc(S(=O)(=O)NC2CCS(=O)(=O)C2)cc1 (configuration not stated)	/	i	/	/	/	/	/	/
COC(=O)C1=C(C(=O)OC)SC(=C2C(=S)C(C)(C)N(C(=O)c3cccnc3)c3ccc(C)cc32)S1	/	i	/	/	/	/	/	/
C=CCOC(=O)C1=C(C)OC(N)=C(C#N)C1c1c(C)nn(-c2ccccc2)c1Cl (configuration not stated)	1	i	9	5.3*	87	-0.093	?	-45
CCn1c(C(=O)N2CCc3ccccc3C2)cc2sccc21	0	i	8	-0.27	96	0.0058	/	/
CC1CCSC(C)(C)S1 (configuration not stated)	/	i	/	/	/	/	/	/
Cn1c(=O)c2c(nc(NCc3ccccc3)n2CCCc2ccccc2)n(C)c1=O	3	i	-7	15*	99	2.5*	?	-70
CCC(=O)c1ccc(OCC(O)Cn2c(C)nc3ccccc32)cc1 (configuration not stated)	10	i	32	6.8*	98	-0.93	-34*	-96
CCN1CCc2c(sc(N)c2C#N)C1	2	i	8	12*	63	-1.5	15	3.3
Cc1cc(C(=O)OCC(=O)N2CCN(c3ccccc3)CC2)c2ccccc2n1	6	i	2	-0.73	88	-1	/	/
CCN(Cc1ccccc1)C(c1ccncc1)c1nnnn1C(C)(C)C (configuration not stated)	-8	i	5	0.79	92	0.99	/	/
COc1ccc(Nc2ccnc3ccccc23)cc1	-6	i	2	14*	153	-2*	63	-21
O=C(NC1CCCCC1)N(Cc1cc2cc3c(cc2[nH]c1=O)OCCO3)CC1CCCO1 (configuration not stated)	-8	/	6	0.21	100	0.49	/	/
COC(=O)c1ccc2c(c1)C=CC1(O2)c2ccccc2-c2ccccc2N1C (configuration not stated)	/	i	/	/	/	/	/	/
CCCCc1ccc(NC(=O)c2ccc(C)cc2)cc1	/	i	/	/	/	/	/	/
O=S(=O)(NCCCCCNS(=O)(=O)c1ccccc1)c1ccccc1	6	i	19	-1.7*	57	-1.3	16	-6.8
Cc1nc2[nH]c(=O)c3c(n2n1)NC1=C(C(=O)CC(C)(C)C1)C3c1ccc(F)cc1 (configuration not stated)	-1	i	14	3.8*	100	0.0033	9.9	4.3
CCOC(=O)C1=C(C)OC(N)=C(C#N)C1c1c(C)nn(-c2ccccc2)c1Cl (configuration not stated)	/	/	18	0.84	/	0.028	/	/
Cc1cccc(NC(=O)c2oc3ccc(S(=O)(=O)N4CCOCC4)cc3c2C)c1C	3	i	12	9.5*	91	-1.3	?	-32
Cc1c(NC(=O)c2ccco2)cccc1-c1nc2cccnc2s1	7	i	6	2.2	53	0.62	/	/
Nc1c(N2CCCC2)cc(Cl)c2nonc12	0	i	19	4.2*	118	-0.51	8.6	-43
O=C(NCCC1=CCCCC1)C1CCCN(c2nc3ccccc3o2)C1 (configuration not stated)	5	i	14	6.8*	92	-0.27	?	?
CCOC(=O)c1c(N)n(CCOC(=O)c2cccs2)c2nc3ccccc3nc12	3	i	20	9.8*	49	-1	-2.5	-37
CCN(CC)c1nc2ccccc2nc1C(C#N)C(=O)NCCCOC (configuration not stated)	-4	i	12	5*	110	-0.6	-4	-30
SMILES	JNK3 blocker	BAP1 block	HEK293 NFkB inh	M1 ag	HER2 expr 66K	M1 antag	M1 agonist conf	M4 agonist ctr
O=C(Cc1cccs1)N1CCN(c2nc(-c3ccc(Cl)cc3)cs2)CC1	-2	i	4	3.5*	67	0.47	-28*	-60
Cc1ccc(C)c(N2CCN(C(=O)COc3cc(=O)n(C)c4ccccc34)CC2)c1	-1	i	8	5.5*	59	0.46	-8.6	-37
Cc1ccc2nc(-c3ccccc3)cc(C(=O)Nc3ccccc3C)c2c1	/	i	/	/	/	/	/	/
O=C(CCCCCn1c(=O)[nH]c2ccccc2c1=O)N1CCN(Cc2ccc3c(c2)OCO3)CC1	15	i	21	3.7*	103	-1.3	-13	-35
C=CCNc1nc(OC(C(F)(F)F)C(F)(F)F)nc(N2CCCCC2)n1	/	i	/	/	/	/	/	/
CN1CC2(Cc3c1ccc1ccccc31)C(=O)OC(C)(C)OC2=O	-6	i	9	0.15	56	-0.63	/	/
Cc1oc(-c2ccc(Cl)cc2)nc1CN1CCCC(C(=O)N2CCN(C(=O)c3ccco3)CC2)C1 (configuration not stated)	1	i	38	4*	73	-1.6	-7.5	-44
O=C(Nc1ccc(S(=O)(=O)N2CCc3ccccc3C2)cc1)C1CCCO1 (configuration not stated)	3	i	23	-0.1	79	-0.049	/	/
C=CCc1ccccc1OCC(O)CN1CCN(C(=O)OCC)CC1 (configuration not stated)	-1	i	1	28*	202	-1.3	172*	-44
CC(O)c1nc2ccccc2n1Cc1ccc2ccccc2c1 (configuration not stated)	/	i	/	/	/	/	/	/
O=C(O)c1ccc(-n2c(C=Cc3ccccc3O)nc3ccccc3c2=O)cc1	/	i	/	/	/	/	/	/
O=S(=O)(Nc1ccccc1)c1ccccc1	/	i	/	/	/	/	/	/
Cc1c(C(=O)OCC(=O)N2c3ccccc3CC2C)oc2ccccc12 (configuration not stated)	-1	/	8	-1.3	109	0.47	/	/
CCOC(=O)c1cc(-c2ccc3c(c2)OCCO3)nc2c1c(C)nn2CCC#N	2	/	21	0.5	108	0.079	/	/
